{"source": "paper PMC8791645", "about": "(Advanced therapeutics, 2021)", "key": {"M9-ENL1 cells": {"test_system": "M9-ENL1 cells", "experiment": "MTT cell viability assay with M9-ENL1 cells", "type": "cell-based"}, "[1]": {"experiment": "Drug release from PSMA-b-PS based NPs", "type": "physicochemical", "conditions": "for release half-life from NPs: PSMA-b-PS NPs, PBS pH 7.4, 37 °C", "in_short": "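Loaded NPs dialysed (6–8 kDa MWCO) against phosphate-buffered saline, pH 7.4, 37 °C. Aliquots taken at 0, 1, 2, 4, 6, 8, 24, 48 and 72 h, with sink medium replaced at 2, 8, 24 and 48 h. Each aliquot mixed with an equal volume of methanol and analysed by C18 HPLC with 210 nm detection.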"}, "MV411 cells": {"test_system": "MV411 cells", "experiment": "alamarBlue cell viability", "type": "cell-based"}, "[2]": {"experiment": "Drug loading capacity in PSMA-b-PS NPs", "type": "physicochemical", "conditions": "mg drug loaded/mg NPs × 100, PSMA-b-PS NPs", "in_short": "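Test compounds in chloroform (3 mg mL−1) stirred with aqueous NPs at 1:3 drug:NP weight ratio, left uncovered overnight to evaporate solvent (acetone in some runs). Insoluble drug removed by two 4000 rpm spins, and unloaded drug by 100 000 MWCO centrifugal filtration (2000 rpm, 10 min). Quantified by C18 reversed-phase HPLC at 210 nm against methanol standards. LC = mg drug loaded/mg NPs × 100.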"}, "[3]": {"experiment": "Serum stability of MCL analogs", "type": "in vitro ADME, mouse"}}, "note": "Where two headings read alike, the source gives them in different places.", "data": [{"smiles": "C=C1C(=O)O[C@H]2[C@H]1CCC(C)=C1CC[C@@](C)(O)[C@@H]12", "note": "[MCL, Micheliolide, reference compound]", "values": [{"measurement": "CC50", "setting": "M9-ENL1 cells; M9-ENL1, 24 h, read-out: LC50 M9-ENL1", "value": "15.4 ± 1.1", "unit": "µM"}, {"measurement": "release half-life from NPs", "setting": "[1]", "value": 19.8, "unit": "min"}, {"measurement": "CC50", "setting": "MV411 cells; Homo sapiens, MV4-11, 24 h, read-out: LC50 MV-411", "value": "5.6 ± 2.8", "unit": "µM"}, {"measurement": "loading capacity (LC)", "setting": "[2]", "value": "≈ 14%"}]}, {"smiles": "C=C1C(=O)O[C@H]2[C@H]1CCC(C)=C1[C@H](OC(=O)c3ccc(C(F)(F)F)cc3)C[C@@](C)(O)[C@@H]12", "note": "[MCL-13]", "values": [{"measurement": "CC50", "setting": "M9-ENL1 cells", "value": "1.8 ± 1", "unit": "µM"}, {"measurement": "CC50", "setting": "MV411 cells", "value": "1.8 ± 0.7", "unit": "µM"}]}, {"smiles": "C=C1C(=O)O[C@H]2[C@H]1CCC(COC(=O)c1cc(C(F)(F)F)cc(C(F)(F)F)c1)=C1CC[C@@](C)(O)[C@@H]12", "note": "[MCL-19]", "values": [{"measurement": "hydrolysis", "setting": "[3]; free compound, 24 h incubation in both 50% and 100% serum", "value": "80–90%"}, {"measurement": "degradation half-life in serum", "setting": "[3]; free drug, 50% serum", "value": 18, "unit": "min"}, {"measurement": "intact compound", "setting": "[3]; free drug, 50% serum, after 8 h of incubation", "value": "7 ± 2", "unit": "%"}, {"measurement": "CC50", "setting": "M9-ENL1 cells", "value": "4.1 ± 1.1", "unit": "µM"}, {"measurement": "release half-life from NPs", "setting": "[1]", "value": 540, "unit": "min"}, {"measurement": "release rate from NPs", "setting": "[1]; from 0–8 h", "value": 5.7, "unit": "h⁻¹"}, {"measurement": "CC50", "setting": "MV411 cells", "value": "1.7 ± 0.9", "unit": "µM"}]}]}
